Experimental data published in ChEMBL document CHEMBL1142927, “Novel 3-iodo-8-ethoxypyrazolo[5,1-c][1,2,4]benzotriazine 5-oxide as promising lead for design of alpha5-inverse agonist useful tools for therapy of mnemonic damage” (Bioorg Med Chem, 2007).
Calls of active or inactive are those of the source. The rule behind the calls is not given here.

Experiments:
[1] = Displacement of [3H]flumazenil from bovine brain cortex GABAA/Bz receptor; set-up: species or system Bos taurus
Outline: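 Bovine cerebral cortex membranes in 50 mM Tris-citrate pH 7.4, [3H]Ro 15-1788 (70.8 Ci/mmol) as radioligand. […] At least six concentrations used, curve-fitted, Ki by Cheng–Prusoff; means ± SEM of five determinations in triplicate.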

Mus musculus [2] = test: Anticonvulsant activity against pentylenetetrazole-induced seizure in CD1 Albino mouse at 30 mg/kg, po; type: functional
Outline: (§1)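 Male CD-1 mice (22–24 g) dosed po in 1% carboxymethylcellulose (10 ml/kg); PTZ 90 mg/kg sc given 30 min later. Occurrence of clonic generalized convulsions noted over 30 min and expressed as percent of animals protected; latency (s) also recorded. Means ± SEM; ANOVA with Scheffe post-hoc test, Student's two-tailed t-test for pairs of means.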

Mus musculus [3] = test: Anticonvulsant activity against pentylenetetrazole-induced seizure in CD1 Albino mouse assessed as latency at 3 mg/kg, po; type: functional; outline: as §1
[4] = target: GABA-A receptor alpha-5/beta-2/gamma-2 (Rattus norvegicus); test: Displacement of [3H]Ro-151788 from rat recombinant GABA alpha-5-beta-2-gamma-2 receptor expressed in HEK293 cells
Mus musculus [5] = test: Anticonvulsant activity against pentylenetetrazole-induced seizure in CD1 Albino mouse at 10 mg/kg, po; type: functional; outline: as §1
Mus musculus [6] = test: Anticonvulsant activity against pentylenetetrazole-induced seizure in CD1 Albino mouse at 3 mg/kg, po; type: functional; outline: as §1
Mus musculus [7] = test: Effect on motor coordination in CD1 Albino mouse assessed as number of falls in 30 secs at 3 mg/kg, po […] by rotarod test relative to control; type: functional
Mus musculus [8] = test: Effect on motor coordination in CD1 Albino mouse assessed as number of falls in 30 secs at 10 mg/kg, po […] by rotarod test relative to control; type: functional
[9] = target: GABA-A receptor; alpha-1/beta-2/gamma-2 (Rattus norvegicus, UniProt P18508+P62813+P63138); test: Displacement of [3H]Ro15-1788 from rat recombinant GABA alpha-1-beta-2-gamma-2 receptor expressed in HEK293 cells; type: cell-based
Chain of GABA-A receptor; alpha-1/beta-2/gamma-2 (P18508 whole entry): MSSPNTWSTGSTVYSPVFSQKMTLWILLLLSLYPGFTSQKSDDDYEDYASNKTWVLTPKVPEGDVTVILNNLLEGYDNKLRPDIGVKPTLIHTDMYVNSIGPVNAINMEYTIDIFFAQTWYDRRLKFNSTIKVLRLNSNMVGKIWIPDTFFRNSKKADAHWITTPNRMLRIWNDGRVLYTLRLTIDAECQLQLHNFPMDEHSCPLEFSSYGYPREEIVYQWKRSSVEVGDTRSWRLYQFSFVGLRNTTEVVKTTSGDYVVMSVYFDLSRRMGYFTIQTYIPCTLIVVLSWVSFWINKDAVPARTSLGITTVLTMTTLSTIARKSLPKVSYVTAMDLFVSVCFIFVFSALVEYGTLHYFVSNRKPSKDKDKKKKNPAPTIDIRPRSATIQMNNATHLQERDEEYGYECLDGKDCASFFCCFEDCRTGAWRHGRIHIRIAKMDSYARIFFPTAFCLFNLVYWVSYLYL
Chain of GABA-A receptor; alpha-1/beta-2/gamma-2 (P62813 whole entry): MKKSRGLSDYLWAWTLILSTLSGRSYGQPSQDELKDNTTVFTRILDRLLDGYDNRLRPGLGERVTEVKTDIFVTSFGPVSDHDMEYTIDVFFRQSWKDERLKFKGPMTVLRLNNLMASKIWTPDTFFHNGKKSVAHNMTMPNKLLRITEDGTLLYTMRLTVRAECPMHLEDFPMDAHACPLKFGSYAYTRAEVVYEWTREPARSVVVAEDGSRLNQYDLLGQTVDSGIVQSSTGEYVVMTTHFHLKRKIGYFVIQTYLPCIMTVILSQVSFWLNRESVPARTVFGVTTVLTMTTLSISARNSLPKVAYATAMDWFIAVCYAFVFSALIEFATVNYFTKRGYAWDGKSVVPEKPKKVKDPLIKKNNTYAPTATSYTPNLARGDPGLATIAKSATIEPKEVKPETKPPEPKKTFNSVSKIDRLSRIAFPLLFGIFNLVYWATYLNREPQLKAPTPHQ
Chain of GABA-A receptor; alpha-1/beta-2/gamma-2 (P63138 whole entry): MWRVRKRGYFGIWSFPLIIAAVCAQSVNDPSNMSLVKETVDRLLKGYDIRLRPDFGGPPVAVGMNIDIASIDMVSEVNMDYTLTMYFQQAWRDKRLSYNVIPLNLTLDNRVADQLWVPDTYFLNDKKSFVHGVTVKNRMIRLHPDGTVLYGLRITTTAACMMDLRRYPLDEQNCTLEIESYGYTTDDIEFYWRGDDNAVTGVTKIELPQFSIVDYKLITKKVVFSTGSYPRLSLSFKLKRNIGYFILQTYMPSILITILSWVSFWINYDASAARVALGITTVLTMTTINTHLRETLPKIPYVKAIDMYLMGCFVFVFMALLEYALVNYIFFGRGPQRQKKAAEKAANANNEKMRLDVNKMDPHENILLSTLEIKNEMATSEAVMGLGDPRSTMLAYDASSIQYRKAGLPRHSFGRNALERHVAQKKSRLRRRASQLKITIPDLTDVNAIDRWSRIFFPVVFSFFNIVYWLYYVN
Outline: (§2)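 Crude membranes from clonal mammalian cells expressing recombinant subtypes, grown in MEM/EBSS with 10% FCS at 37 °C, 5% CO2. Membranes resuspended in 10 mM potassium phosphate pH 7.4 with 100 mM KCl. Ki from three independent experiments run in triplicate, means ± SEM.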

[10] = target: GABA A receptor alpha-3/beta-2/gamma-2 (Rattus norvegicus, UniProt P18508+P20236+P63138); test: Displacement of [3H]Ro15-1788 from rat recombinant GABA alpha-3-beta-2-gamma-2 receptor expressed in HEK293 cells; type: cell-based; outline: as §2
Chain of GABA A receptor alpha-3/beta-2/gamma-2 (P18508 whole entry): as the sequence (P18508 whole entry) above
Chain of GABA A receptor alpha-3/beta-2/gamma-2 (P20236 whole entry): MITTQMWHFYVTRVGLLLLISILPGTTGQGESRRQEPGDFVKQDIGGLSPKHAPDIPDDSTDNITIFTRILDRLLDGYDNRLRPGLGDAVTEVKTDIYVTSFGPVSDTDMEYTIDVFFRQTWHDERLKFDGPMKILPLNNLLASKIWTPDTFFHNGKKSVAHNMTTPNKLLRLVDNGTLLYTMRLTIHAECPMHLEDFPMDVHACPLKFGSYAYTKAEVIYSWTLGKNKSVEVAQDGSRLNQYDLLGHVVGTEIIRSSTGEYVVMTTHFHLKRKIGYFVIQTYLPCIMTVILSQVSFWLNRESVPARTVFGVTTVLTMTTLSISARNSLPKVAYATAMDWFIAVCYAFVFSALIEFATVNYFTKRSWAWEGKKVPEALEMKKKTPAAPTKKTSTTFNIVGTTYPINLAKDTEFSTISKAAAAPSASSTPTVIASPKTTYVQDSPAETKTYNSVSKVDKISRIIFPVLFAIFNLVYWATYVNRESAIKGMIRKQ
Chain of GABA A receptor alpha-3/beta-2/gamma-2 (P63138 whole entry): as the sequence (P63138 whole entry) above

Mus musculus [11] = test: Effect on learning and memory performance in CD1 Albino mouse assessed as cognition enhancement at 3 mg/kg, po; type: functional, organism-based; set-up: dose 3 mg/kg
Outline: (§3)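 Passive avoidance test in male CD-1 mice dosed po 30 min before training, with retention tested 24 h later. Read-out was the difference in latency (s) to enter the dark compartment between training and retention. Means ± SEM of 9–10 mice; ANOVA with Fischer's test.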

Mus musculus [12] = test: Effect on learning and memory performance in CD1 Albino mouse assessed as cognition enhancement at 10 mg/kg, po; type: functional, organism-based; set-up: dose 10 mg/kg; outline: as §3
Mus musculus [13] = test: Decrease in ethanol-induced sleeping time in CD1 Albino mouse at 3 mg/kg, po relative to control; type: functional, organism-based; set-up: dose 3 mg/kg
Outline: (§4)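 Male CD-1 mice given drug po in 1% CMC, then ethanol 4 g/kg ip 30 min later. Sleep time taken as duration of loss of righting reflex, capped at 210 min. Means ± SEM of 5–16 mice; ANOVA with Fischer's test versus controls.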

Mus musculus [14] = test: Anxiogenic-like effect in CD1 Albino mouse assessed as decrease in number of transfers from one compartment to another at 10 mg/kg in light-dark box test; type: functional, organism-based; set-up: dose 10 mg/kg
Outline: (§5)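 Light/dark box test in male CD-1 mice dosed 30 min beforehand in 1% CMC vehicle. Number of transfers between compartments and time spent in the illuminated side counted over 5 min. Statistics by ANOVA with Fischer's test versus controls.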

Mus musculus [15] = species: Mus musculus; test: Anxiogenic-like effect in CD1 Albino mouse assessed as decrease in time spent in light compartment in light-dark box test; type: functional, organism-based; outline: as §5
Mus musculus [16] = test: Decrease in ethanol-induced sleeping time in CD1 Albino mouse at 10 mg/kg, po relative to control; type: functional, organism-based; set-up: dose 10 mg/kg; outline: as §4
Mus musculus [17] = test: Effect on motor coordination in CD1 Albino mouse assessed as number of falls in 30 secs at 30 mg/kg, po […] by rotarod test relative to control; type: functional

C#CCOc1ccc2c(c1)n1ncc(I)c1n[n+]2[O-]
Ki [1]: 0.8 nM

Clc1ccc2nnc3c(I)cnn3c2c1
Ki [1]: 22.8 nM

[O-][n+]1nc2c(Br)cnn2c2cc(I)ccc21
Ki [1]: 81 nM

Cc1ccc2c(c1)n1ncc(Br)c1n[n+]2[O-]
Ki [1]: 53.2 nM

CCCCCOc1ccc2c(c1)n1ncc(I)c1n[n+]2[O-]
Ki [1]: 6.5 nM

[O-][n+]1nc2c(Br)cnn2c2cc(Br)ccc21
Ki [1]: 73 nM

CCOc1ccc2nnc3c(I)cnn3c2c1
Activity (Mus musculus [2]): 0%
Ki [1]: 18 nM
Activity (Mus musculus [3]): 237.7 s
Ki [4]: 95 nM
Activity (Mus musculus [5]): 0%
Activity (Mus musculus [6]): 0%
Activity (Mus musculus [7]): 0.3
Activity (Mus musculus [8]): 0.7
Ki [9]: 13.8 nM
Ki [10]: 133 nM

CN(C)CCOc1ccc2c(c1)n1ncc(I)c1n[n+]2[O-]
Ki [1]: 233 nM

[O-][n+]1nc2c(Cl)cnn2c2cc(Cl)ccc21
Ki [1]: 374 nM

Cc1ccc2c(c1)n1ncc(I)c1n[n+]2[O-]
Ki [1]: 12 nM

CC(C)Oc1ccc2c(c1)n1ncc(I)c1n[n+]2[O-]
Ki [1]: 42 nM

CCOc1ccc2c(c1)n1ncc(I)c1n[n+]2[O-]
Activity (Mus musculus [2]): 0%
Ki [1]: 4.8 nM
Ki [4]: 99 nM
Activity (Mus musculus [11]): Active
Activity (Mus musculus [5]): 0%
Activity (Mus musculus [12]): Active
Activity (Mus musculus [6]): 10%
Activity (Mus musculus [13]): Active
Activity (Mus musculus [7]): 0.2
Activity (Mus musculus [8]): 0.2
Activity (Mus musculus [14]): Active
Activity (Mus musculus [15]): Active
Ki [9]: 4.1 nM
Activity (Mus musculus [16]): Active
Ki [10]: 34 nM
Activity (Mus musculus [17]): 0.2

Cc1ccc2c(c1)n1ncc(Cl)c1n[n+]2[O-]
Ki [1]: 196 nM

CSc1ccc2c(c1)n1ncc(I)c1n[n+]2[O-]
Ki [1]: 15.8 nM

[O-][n+]1nc2c(I)cnn2c2cc(I)ccc21
Ki [1]: 14 nM

[O-][n+]1nc2c(I)cnn2c2cc(OCC3CC3)ccc21
Ki [1]: 7.6 nM

CCCCOc1ccc2c(c1)n1ncc(I)c1n[n+]2[O-]
Ki [1]: 5.4 nM

CCOc1ccc2n[n+]([O-])c3c(Br)cnn3c2c1
Ki [1]: 15.6 nM

COc1ccc2c(c1)n1ncc(I)c1n[n+]2[O-]
Ki [1]: 13.5 nM

[O-][n+]1nc2c(Br)cnn2c2cc(Cl)ccc21
Ki [1]: 120 nM

[O-][n+]1nc2c(I)cnn2c2cc(O)ccc21
Ki [1]: 1700 nM

[O-][n+]1nc2c(Cl)cnn2c2cc(I)ccc21
Ki [1]: 202 nM

CCOc1ccc2c(c1)n1ncc(Br)c1n[n+]2[O-]
Ki [1]: 36.9 nM

CN1C(=O)CN=C(c2ccccc2)c2cc(Cl)ccc21 [DIAZEPAM]
Ki [1]: 10 nM
Activity (Mus musculus [6]): 100%
Activity (Mus musculus [7]): 1.2

[O-][n+]1nc2c(I)cnn2c2cc(OCCCl)ccc21
Ki [1]: 62 nM

[O-][n+]1nc2c(Cl)cnn2c2cc(Br)ccc21
Ki [1]: 332 nM

CCCOc1ccc2c(c1)n1ncc(I)c1n[n+]2[O-]
Ki [1]: 12 nM

CCOc1ccc2c(c1)n1ncc(Cl)c1n[n+]2[O-]
Ki [1]: 160 nM

[O-][n+]1nc2c(I)cnn2c2cc(Br)ccc21
Ki [1]: 14 nM

COCCOc1ccc2c(c1)n1ncc(I)c1n[n+]2[O-]
Ki [1]: 37 nM

CCOc1ccc2n[n+]([O-])c3c(I)cnn3c2c1
Ki [1]: 1.7 nM
Activity (Mus musculus [3]): 293.4 s
Ki [4]: 70 nM
Activity (Mus musculus [11]): Active
Activity (Mus musculus [5]): 12.5%
Activity (Mus musculus [12]): Active
Activity (Mus musculus [6]): 0%
Activity (Mus musculus [8]): 0.4
Activity (Mus musculus [15]): Active
Ki [9]: 2.6 nM
Ki [10]: 12.3 nM
Activity (Mus musculus [17]): 0.6
